# Results as given in ChEMBL document CHEMBL5058577, “EUbOPEN Chemogenomics Library 2 (Multiplex)” (2022).
# System: U2OS
# Assay: Multiplex assay against U2OS
# Assay type: toxicity, cell-based
# Conditions: human
# Outline: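 With compound added, live cells were imaged on a CQ1 microscope at 37°C and 5% CO2; staining with Hoechst33342, BioTracker Green Microtubule Cytoskeleton Dye, MitoTracker Red and Annexin V Alexa Fluor 680 had been done at seeding. The CellPathfinder machine-learning gating scheme split cells into Hoechst high-intensity objects or normal cells, normal cells into healthy, pyknosed or fragmented nuclei, and pyknosed cells into mitotic or apoptotic. The tubulin, mitochondrial-mass and membrane-permeability phenotypes are per cents of healthy-nucleus cells.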
# [1] = 12 h, 1 µM, compound concentration 1 uM, replicate 1
# [2] = 12 h, 1 µM, compound concentration 1 uM, replicate 2
# [3] = 12 h, 10 µM, compound concentration 10 uM, replicate 1
# [4] = 12 h, 10 µM, compound concentration 10 uM, replicate 2
# [5] = 24 h, 1 µM, compound concentration 1 uM, replicate 1
# [6] = 24 h, 1 µM, compound concentration 1 uM, replicate 2
# [7] = 24 h, 10 µM, compound concentration 10 uM, replicate 1
# [8] = 24 h, 10 µM, compound concentration 10 uM, replicate 2
# [9] = 48 h, 1 µM, compound concentration 1 uM, replicate 1
# [10] = 48 h, 1 µM, compound concentration 1 uM, replicate 2
# [11] = 48 h, 10 µM, compound concentration 10 uM, replicate 1
# [12] = 48 h, 10 µM, compound concentration 10 uM, replicate 2
compound,measurement,setting,value
"CCCn1c(=O)c2[nH]c(C3CCCC3)nc2n(CCC)c1=O [1,3-DIPROPYL-8-CYCLOPENTYLXANTHINE [DPCPX]]",Population Apoptotic (%),[1],87%
same,Population Fragmented Nuclei (%),[1],25%
same,Population Healthy Nuclei (%),[1],64%
same,Population Hoechst High Intensity Objects (%),[1],1%
same,Population Membrane Permeable-Phenotype (%),[1],1%
same,Population Mitochondria Different-Phenotype (%),[1],3%
same,Population Mitotic Cells (%),[1],12%
same,Population Normal (%),[1],98%
same,Population Pyknosed Nuclei (%),[1],9%
same,Population Tubulin-Different-Phenotype (%),[1],1%
same,Total Cell Count,[1],250
same,Population Apoptotic (%),[2],93%
same,Population Fragmented Nuclei (%),[2],15%
same,Population Healthy Nuclei (%),[2],72%
same,Population Hoechst High Intensity Objects (%),[2],0%
same,Population Membrane Permeable-Phenotype (%),[2],7%
same,Population Mitochondria Different-Phenotype (%),[2],4%
same,Population Mitotic Cells (%),[2],6%
same,Population Normal (%),[2],100%
same,Population Pyknosed Nuclei (%),[2],12%
same,Population Tubulin-Different-Phenotype (%),[2],5%
same,Total Cell Count,[2],125
same,Population Apoptotic (%),[3],68%
same,Population Fragmented Nuclei (%),[3],30%
same,Population Healthy Nuclei (%),[3],60%
same,Population Hoechst High Intensity Objects (%),[3],2%
same,Population Membrane Permeable-Phenotype (%),[3],5%
same,Population Mitochondria Different-Phenotype (%),[3],1%
same,Population Mitotic Cells (%),[3],31%
same,Population Normal (%),[3],97%
same,Population Pyknosed Nuclei (%),[3],9%
same,Population Tubulin-Different-Phenotype (%),[3],3%
same,Total Cell Count,[3],206
same,Population Apoptotic (%),[4],100%
same,Population Fragmented Nuclei (%),[4],21%
same,Population Healthy Nuclei (%),[4],69%
same,Population Hoechst High Intensity Objects (%),[4],3%
same,Population Membrane Permeable-Phenotype (%),[4],6%
same,Population Mitochondria Different-Phenotype (%),[4],9%
same,Population Mitotic Cells (%),[4],0%
same,Population Normal (%),[4],96%
same,Population Pyknosed Nuclei (%),[4],8%
same,Total Cell Count,[4],96
same,Population Apoptotic (%),[5],83%
same,Population Fragmented Nuclei (%),[5],24%
same,Population Healthy Nuclei (%),[5],68%
same,Population Hoechst High Intensity Objects (%),[5],3%
same,Population Membrane Permeable-Phenotype (%),[5],5%
same,Population Mitochondria Different-Phenotype (%),[5],3%
same,Population Mitotic Cells (%),[5],16%
same,Population Normal (%),[5],96%
same,Population Pyknosed Nuclei (%),[5],7%
same,Population Tubulin-Different-Phenotype (%),[5],4%
same,Total Cell Count,[5],261
same,Population Apoptotic (%),[6],87%
same,Population Fragmented Nuclei (%),[6],13%
same,Population Healthy Nuclei (%),[6],74%
same,Population Hoechst High Intensity Objects (%),[6],2%
same,Population Membrane Permeable-Phenotype (%),[6],8%
same,Population Mitotic Cells (%),[6],12%
same,Population Normal (%),[6],97%
same,Population Pyknosed Nuclei (%),[6],11%
same,Total Cell Count,[6],138
same,Population Apoptotic (%),[7],89%
same,Population Fragmented Nuclei (%),[7],27%
same,Population Healthy Nuclei (%),[7],64%
same,Population Hoechst High Intensity Objects (%),[7],2%
same,Population Membrane Permeable-Phenotype (%),[7],7%
same,Population Mitochondria Different-Phenotype (%),[7],0%
same,Population Mitotic Cells (%),[7],10%
same,Population Normal (%),[7],97%
same,Population Pyknosed Nuclei (%),[7],8%
same,Population Tubulin-Different-Phenotype (%),[7],0%
same,Total Cell Count,[7],234
same,Population Apoptotic (%),[8],100%
same,Population Fragmented Nuclei (%),[8],21%
same,Population Healthy Nuclei (%),[8],71%
same,Population Hoechst High Intensity Objects (%),[8],4%
same,Population Membrane Permeable-Phenotype (%),[8],3%
same,Population Mitochondria Different-Phenotype (%),[8],3%
same,Population Mitotic Cells (%),[8],0%
same,Population Normal (%),[8],95%
same,Population Pyknosed Nuclei (%),[8],6%
same,Total Cell Count,[8],120
same,Population Apoptotic (%),[9],86%
same,Population Fragmented Nuclei (%),[9],20%
same,Population Healthy Nuclei (%),[9],69%
same,Population Hoechst High Intensity Objects (%),[9],1%
same,Population Membrane Permeable-Phenotype (%),[9],3%
same,Population Mitochondria Different-Phenotype (%),[9],1%
same,Population Mitotic Cells (%),[9],13%
same,Population Normal (%),[9],98%
same,Population Pyknosed Nuclei (%),[9],10%
same,Population Tubulin-Different-Phenotype (%),[9],2%
same,Total Cell Count,[9],364
same,Population Apoptotic (%),[10],92%
same,Population Fragmented Nuclei (%),[10],17%
same,Population Hoechst High Intensity Objects (%),[10],2%
same,Population Membrane Permeable-Phenotype (%),[10],8%
same,Population Mitochondria Different-Phenotype (%),[10],4%
same,Population Mitotic Cells (%),[10],8%
same,Population Normal (%),[10],97%
same,Population Pyknosed Nuclei (%),[10],13%
same,Population Tubulin-Different-Phenotype (%),[10],3%
same,Total Cell Count,[10],196
same,Population Apoptotic (%),[11],77%
same,Population Fragmented Nuclei (%),[11],24%
same,Population Healthy Nuclei (%),[11],62%
same,Population Hoechst High Intensity Objects (%),[11],2%
same,Population Membrane Permeable-Phenotype (%),[11],4%
same,Population Mitochondria Different-Phenotype (%),[11],1%
same,Population Mitotic Cells (%),[11],22%
same,Population Normal (%),[11],97%
same,Population Pyknosed Nuclei (%),[11],12%
same,Population Tubulin-Different-Phenotype (%),[11],3%
same,Total Cell Count,[11],322
same,Population Apoptotic (%),[12],100%
same,Population Fragmented Nuclei (%),[12],19%
same,Population Healthy Nuclei (%),[12],73%
same,Population Hoechst High Intensity Objects (%),[12],3%
same,Population Membrane Permeable-Phenotype (%),[12],5%
same,Population Mitochondria Different-Phenotype (%),[12],3%
same,Population Mitotic Cells (%),[12],0%
same,Population Normal (%),[12],96%
same,Population Pyknosed Nuclei (%),[12],6%
same,Population Tubulin-Different-Phenotype (%),[12],0%
same,Total Cell Count,[12],165
